Measured values reported in PMC6139073 (Cancer research, 2018).

How the values were obtained:
[1] = Plasma pharmacokinetics in patients; assay type: in vivo, human
p-ERK = p-ERK immunohistochemistry; assay type: in vivo, human; conditions: run-in and concurrent arms combined; H-score over 50 positive
Outline: (§1)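 Tumour biopsies from the expansion cohort (20 patients with metastatic irinotecan- and oxaliplatin-refractory CRC on MEK inhibitor plus Wnt-modulator combination); two core biopsies per patient, taken pre- and post-treatment. IHC with hematoxylin counterstain; brown membrane/cytoplasmic staining was scored positive. H-score (0–300) was derived from the proportion and intensity of stained tumour cells in the predominant compartment. Values over 50 were positive, and results were summarised descriptively.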

FZD1/2 = FZD1/2 immunohistochemistry; assay type: in vivo, human; conditions: run-in and concurrent arms combined; H-score over 50 positive
Outline: as §1

[2] = single agent; cited from earlier work
[3] = in vivo; cited from earlier work
[4] = in vivo; cited from earlier work; remark: listed apart in the source
[5] = test system: advanced BRAF V600E or V600K mutated melanoma; conditions: single agent, cited from earlier work

Row | difference in pharmacokinetics of selumetinib given alone versus with CsA ([1]; day -7 vs C1D1) | Cmax ([1]; human, plasma, oral) [ng/mL] | Cmax ([1]; human, plasma, oral, 75 mg) [ng/mL] | half-life ([1]; human, plasma, oral, 75 mg) [h] | SMILES | patients positive for p-ERK post-treatment (p-ERK) | patients positive for FZD1/2 post-treatment (FZD1/2) | Recommended Phase II Dose (RP2D) [2] [mg BID] | Visual changes, patients [3] [%] | dose limiting toxicity [3] | mean half-life (t½) [4] [h] | median progression-free survival ([5]; vs 1.5 in comparator, p < 0.001) [mos] | 6-month survival rate ([5]; vs 67% in comparator) [%]
1 | no substantial difference | 1250 | 1550 | 6.4 | Cn1cnc2c(F)c(Nc3ccc(Br)cc3Cl)c(C(=O)NOCCO)cc21 [selumetinib] | 14 out of 15 | 11 out of 15 | 100 | 12 | grade 3 acneiform rash and pleural effusion | 5 to 8 |  | 
2 |  |  |  |  | CC(=O)Nc1cccc(-n2c(=O)n(C3CC3)c(=O)c3c(Nc4ccc(I)cc4F)n(C)c(=O)c(C)c32)c1 [trametinib] |  |  |  |  |  |  | 4.8 | 81
